Compound activity (PubChem)
In the library only some 2.9% were active in any assay of this set; here they are far more common.
Arr AP2 block: blocks beta-arrestin peptide binding to AP2 adaptin | AID 504490 | inhibition, % at 10 µM | hit rate 0.31% among 340,000 | FITC-arrestin peptide / GST-AP2 beads, flow cytometry; AP2 beta2 appendage carries R879A mutation;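 active means inhibition above a set limit, near 3 SD of compounds lacking own fluorescence, cut at about 54% in these data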;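 further: plate controls were DMSO wells for no effect and 5 µM unlabelled arrestin peptide for full effect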
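test system = AP2 appendage R879A on GSH beads | buffer or medium = PBS plus Tween 20 (0.05%) and BSA (0.1%) | incubation = 12 min plus 1 h, RT | detection = bead flow cytometry, FITC channel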
CaV13 FRET inh: Primary screen for inhibitors of IQ motif and Ca2+-dependent inactivation inhibitor domain binding in CACNA1D, Förster resonance energy transfer in living cells, … | hit rate 0.098% among 340,000 | HEK cells, CFP/YFP FRET ICDI-IQ, plate reader, 10 min; percent FRET-ratio fall versus neutral wells | inhibition, % at 12.3 µM | AID 743397;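 active means mean replicate inhibition of at least 30% and at least 1% of replicates passing that level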;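 further: 0% = median of the neutral control wells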
ADAM17 inh: ADAM17 inhibition, QFRET primary screen. P78536. recombinant ADAM17, EDANS/DABCYL FRET peptide cleavage. inhibition, % at 6.95 µM. hit rate 0.83% among 370,000. AID 720648;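 active means inhibition above the mean of compounds lying between control limits plus 3 SD, set per campaign, cut at about 8.5% in these data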;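 further: 0% = DMSO-only wells as the low control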
CendR NRP1 mod: modulators of CendR peptide binding to human neuropilin-1; O14786; FAM-RPARPAR peptide binding to NRP-1, fluorescence polarization; inhibition, % at 25 µM; hit rate 0.85% among 360,000;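 active means inhibition or corrected inhibition above about 18%, plus a signal ratio from 0.5 to 1.5, limit read from the data, passing the limit was not always enough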
FAS TE block: FAS thioesterase (human) inhibition; P49327; recombinant FAS-TE, OMFH fluorogenic substrate, fluorescence endpoint; inhibition, % at 15 µM; hit rate 0.67% among 360,000; AID 602261;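 active means compounds whose normalised, plate-corrected inhibition of enzyme fluorescence in the single-dose primary screen is 50% or more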;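 further: 0% = DMSO with enzyme and 100% = substrate without enzyme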
ADAM10 inh: inhibitors of human ADAM10. O14672. recombinant ADAM10, EDANS/DABCYL FRET peptide cleavage, 3 h. inhibition, % at 7 µM. hit rate 0.62% among 370,000;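 active means inhibition above a per-campaign cutoff equal to the mean of compounds falling between control-based bounds plus 3 SD, cut at about 20% in these data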;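 further: 0% = DMSO wells while the 100% control is not disclosed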
ADAM10 confirm: human ADAM10 inhibition, confirmation; inhibition, % at 6.95 µM; shares compounds with ADAM10 inh; AID 743208; ADAM10 QFRET peptide cleavage, EDANS fluorescence; hit rate 1% among 2,100;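 active means inhibition above about 20% chosen separately for each screening run, limit read from the data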;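 further: 0% = DMSO wells and 100% = marimastat wells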
ADAM17 counter: counter-screen for ADAM10 exosite inhibitors: inhibitors of human ADAM17 | shares compounds with ADAM10 inh | ADAM17 QFRET peptide cleavage, EDANS fluorescence | inhibition, % at 6.95 µM | hit rate 0.5% among 2,100 | AID 743214;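 active means mean triplicate inhibition above the solvent-only control wells' mean plus 3 SD, cut at about 12% in these data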;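 further: 0% = DMSO wells and 100% = marimastat wells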
Numbers without * were called inactive; i = inactive; . = no result given.

SMILES	Arr AP2 block	CaV13 FRET inh	ADAM17 inh	CendR NRP1 mod	FAS TE block	ADAM10 inh	ADAM10 confirm	ADAM17 counter
COc1cc(OC)c(NC(=O)NNC(=O)C(=O)NC2CC2)cc1Cl	.	-11	-2	.	.	-12	.	.
Cc1ccc(C)c(-c2cc(C(=O)NCc3cccs3)c3ccccc3n2)c1	23	-7	5	-8	24	20*	5	2
CCOc1ccc(Cl)cc1-c1cc(C(=O)NC(C)C)[nH]n1	.	-4	-2	-2	-1	-2	.	.
C[C@@H]1CN(C(=O)OC(C)(C)C)CCN1c1ccc(N2CC[C@@H](O)C2)c(C#N)c1	.	-9	-16	.	.	-63	.	.
O=C(CN1C(=O)NC2(CCCC2)C1=O)Nc1ccc(OC(F)(F)F)cc1	-7	-7	0	1	-2	4	.	.
O=C(COc1ccc(Cl)cc1)NNC(=O)c1ccc2c(=O)n3c(nc2c1)CCC3	-11	-5	3	-4	-1	81*	2	1
O=C1CC(c2ccccc2Oc2cccc(Cl)c2)C(n2cncn2)C(=O)C1C1NCCc2ccccc21 (centres undefined)	14	2	0	9	0	23*	-1	-1
COc1cc(NC(=O)C2CCN(S(=O)(=O)c3cccc4nonc34)CC2)cc(OC)c1	5	-1	3	1	12	23*	-1	0
O=C(NCc1ccccc1)[C@H]1CCCN1C(=O)[C@H]1CCCN1C(=O)c1ccc(Cl)cc1	.	-4	-3	.	.	-14	.	.
CN(C)CCNc1ncnc2c1ncn2[C@H]1CN(Cc2cccs2)C[C@@H](CO)O1	.	14	-2	-16	-11	-4	.	.
O=C(Nc1ccccc1N1CCCC1)c1ccccc1Cl	-9	-6	3	0	-2	23*	0	0
Cc1cccc(NC(=O)CCCN=C2NS(=O)(=O)c3ccccc32)c1C	-3	-6	-5	13	-8	56*	0	-1
COc1ccc(COc2cc(-c3cccc(OC)c3)nc3ccc(N)cc23)cc1	-2	-159	-193	-8	32	i	.	.
CN(C)CCCN1c2ccc([N+](=O)[O-])cc2CCc2cc([N+](=O)[O-])ccc21	7	-10	8	-21	6	23*	0	1
Cc1ccc(NS(=O)(=O)c2ccc(NC(=O)C(C)Sc3ccc(Cl)cc3)cc2)c(C)c1 (centres undefined)	-6	-5	8	2	36	27*	9	4
COCCCN1C(=O)C(CC(=O)NCCCN(C)C)CC(C(=O)N(C(C)C)C(C)C)=C1C (centres undefined)	.	-4	-6	4	-4	-6	.	.
Cc1ccc(NNC(=O)C(O)(c2cccc(C(F)(F)F)c2)c2cccc(C(F)(F)F)c2)cc1	-1	-2	7	2	33	26*	1	0
CCCC(=O)Nc1nc(-c2ccc3c(c2)CCN3S(C)(=O)=O)cs1	-5	.	-5	-3	47	0	.	.
CCOC(=O)[C@]12CCC=C1N(Cc1ccc(Cl)cc1Cl)C(=O)[C@H](CC(=O)N1CCN(C(=O)c3ccco3)CC1)C2	.	-2	6	18	3	8	.	.
COc1ccc(NC(=O)C(=O)NCCC2CCCCN2S(=O)(=O)c2ccc(F)cc2)cc1 (centres undefined)	0	-6	-2	-2	19	-6	.	.
COC(=O)c1sc2ccccc2c1-n1cccc1C(=O)C(=O)Nc1ccc(OC)cc1	-9	.	8	3	30	22*	5	3
CC(C)C(NC(=O)[C@H](Cc1ccccc1)NC(=O)OCc1ccccc1)P(=O)(O)OC(Cc1ccccc1)C(=O)O (some centres undefined)	.	.	-8	.	.	-4	.	.
Cc1ccnc(NCc2cccc3ccccc23)c1	-15	-5	2	6	8	23*	2	0
CC(C)(C)NC(=O)C(C1CC1)n1c(=O)c(-c2ccccc2)nc2ccccc21 (centres undefined)	.	-10	-173	10	.	i	.	.
O=C(NC1CCCCN(Cc2cccc(Cl)c2)C1=O)c1ccccn1 (centres undefined)	.	.	3	.	.	-4	.	.
